Measured values: ChEMBL document CHEMBL1132476, “Design and synthesis of novel alpha(1)(a) adrenoceptor-selective antagonists. 1. Structure-activity relationship in dihydropyrimidinones” (J Med Chem, 1999)

Tests used:
Canis familiaris [1] = species on record: Canis familiaris; test: Potency to inhibi phenylephrine stimulated diastolic blood pressure in dog.; format: functional, Canis lupus familiaris, Artery
Method in brief: (§1)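 Male mongrel dogs (9–14 kg), pentobarbital-anesthetized (35 mg/kg iv plus 4–5 mg/kg/h infusion), ventilated, with femoral catheters. Control iv bolus phenylephrine dose–response curves for intraurethral and diastolic pressure, repeated after successive iv antagonist doses (30, 100, 300). Kb by Arunlakshana–Schild analysis.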

Canis familiaris [2] = species on record: Canis familiaris; test: Potency to inhibit phenylephrine stimulated intraurethral pressure in dog.; format: functional, Canis lupus familiaris, Urethra; method in brief: as §1
Rattus norvegicus [3] = species on record: Rattus norvegicus; test: Dose required to produce 50% inhibition of phenylephrine induced contractile response in situ rat prostate.; format: functional, Prostate gland
Method in brief: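 Male Sprague-Dawley rats (300–400 g), urethane-anesthetized, held at 37 °C rectal, pretreated with atropine and propranolol (1 mg/kg each). Anterior prostate on a force transducer at 2 g resting tension; phenylephrine challenge 10 μg/kg. For AD50, rising noncumulative antagonist doses were given every 20 min, with agonist 5 min after each. For duration, agonist was given 5 min after antagonist, then every 30 min for up to 4 h.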

Rattus norvegicus [4] = species on record: Rattus norvegicus; test: Dose required to produce 50% inhibition of phenylephrine induced diastolic blood pressure in rat.; format: functional, Artery
Rattus norvegicus [5] = species on record: Rattus norvegicus; test: (§2) Duration of action in rat; format: functional
Method in brief: (§3)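 Anesthetized (urethane) male Sprague-Dawley rats (300–400 g), kept at 37 °C rectal temperature. Anterior prostate attached to a force transducer at 2 g resting tension. Pretreatment: atropine and propranolol (1 mg/kg each). Contractions were evoked by agonist (phenylephrine 10 μg/kg or (R)-A-61603 30 ng/kg), given 5 min after antagonist and then every 30 min for up to 4 h.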

Rattus norvegicus [6] = species on record: Rattus norvegicus; test: Antagonistic activity against norepinephrine induced contractions in rat aorta.; format: functional
Rattus norvegicus [7] = species on record: Rattus norvegicus; test: as §2; format: ADME, organism-based; settings: in vivo; method in brief: as §3
[8] = target: T1, Adrenergic receptor alpha-1 (Rattus norvegicus, UniProt P15823+P23944+P43140); test: In vitro binding affinity against Alpha-1A adrenergic receptor in isolated prostate tissue of rat; format: tissue-based, Prostate gland
T1 sequence (P15823 whole entry): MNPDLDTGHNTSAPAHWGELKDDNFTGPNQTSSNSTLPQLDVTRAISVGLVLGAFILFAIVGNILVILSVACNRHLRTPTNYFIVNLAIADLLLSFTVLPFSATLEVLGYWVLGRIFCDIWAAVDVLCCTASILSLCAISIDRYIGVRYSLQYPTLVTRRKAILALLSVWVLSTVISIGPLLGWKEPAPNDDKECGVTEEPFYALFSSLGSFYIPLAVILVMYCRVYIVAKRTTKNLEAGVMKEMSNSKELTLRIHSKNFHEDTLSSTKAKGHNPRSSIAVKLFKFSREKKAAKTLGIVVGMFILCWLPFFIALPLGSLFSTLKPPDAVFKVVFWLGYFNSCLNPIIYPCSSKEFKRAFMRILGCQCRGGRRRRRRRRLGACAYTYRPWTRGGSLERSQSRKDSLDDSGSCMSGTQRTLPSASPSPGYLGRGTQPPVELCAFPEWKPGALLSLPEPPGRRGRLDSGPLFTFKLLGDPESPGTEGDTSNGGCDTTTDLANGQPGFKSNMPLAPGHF
T1 sequence (P23944 whole entry): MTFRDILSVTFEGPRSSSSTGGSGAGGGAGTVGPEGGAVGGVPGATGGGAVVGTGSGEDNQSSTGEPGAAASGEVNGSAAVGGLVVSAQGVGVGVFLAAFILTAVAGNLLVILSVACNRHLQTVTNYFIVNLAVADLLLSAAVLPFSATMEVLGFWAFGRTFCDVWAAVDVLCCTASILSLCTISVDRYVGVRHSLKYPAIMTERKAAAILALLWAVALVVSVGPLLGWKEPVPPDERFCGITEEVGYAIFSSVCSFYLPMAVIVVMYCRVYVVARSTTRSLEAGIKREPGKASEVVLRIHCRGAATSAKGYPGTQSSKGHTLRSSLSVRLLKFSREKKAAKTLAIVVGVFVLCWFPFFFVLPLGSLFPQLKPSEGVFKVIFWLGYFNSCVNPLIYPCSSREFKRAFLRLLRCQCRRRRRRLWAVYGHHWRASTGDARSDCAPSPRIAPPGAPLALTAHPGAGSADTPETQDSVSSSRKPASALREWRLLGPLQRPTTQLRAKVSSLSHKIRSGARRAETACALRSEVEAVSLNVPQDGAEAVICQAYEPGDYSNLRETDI
T1 sequence (P43140 whole entry): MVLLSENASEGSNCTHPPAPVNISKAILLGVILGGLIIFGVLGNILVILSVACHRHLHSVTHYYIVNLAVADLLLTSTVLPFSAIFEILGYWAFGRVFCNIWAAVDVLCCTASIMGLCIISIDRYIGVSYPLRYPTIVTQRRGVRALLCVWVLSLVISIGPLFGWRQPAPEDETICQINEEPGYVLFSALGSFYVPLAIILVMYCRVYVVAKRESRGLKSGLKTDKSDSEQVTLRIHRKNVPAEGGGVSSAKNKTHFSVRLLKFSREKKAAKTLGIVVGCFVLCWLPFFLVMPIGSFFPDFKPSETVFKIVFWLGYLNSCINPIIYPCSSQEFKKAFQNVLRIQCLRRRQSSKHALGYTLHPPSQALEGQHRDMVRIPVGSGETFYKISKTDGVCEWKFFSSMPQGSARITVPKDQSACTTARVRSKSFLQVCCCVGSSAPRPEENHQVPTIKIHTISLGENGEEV

[9] = target: Adrenergic receptor alpha-1 (Rattus norvegicus) (UniProt P15823+P23944+P43140); test: Antagonistic activity against Alpha-1 adrenergic receptor in rat prostate tissue using A61603 as agonist; format: functional, tissue-based; settings: Prostate gland
Canis familiaris [10] = species on record: Canis familiaris; test: Potency to inhibit phenylephrine stimulated diastolic blood pressure in dog.; format: functional, Canis lupus familiaris, Artery; method in brief: as §1
Canis familiaris [11] = species on record: Canis familiaris; test: Antagonism against phenylephrine induced contractions in isolated prostate tissue of dog; format: functional, Canis lupus familiaris, Prostate gland
Method in brief: (§4)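 Isolated prostate strips (rat or dog) contracted with phenylephrine as agonist. Antagonist potency is expressed as Kb, derived from the shift in the agonist response by a previously published method.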

Rattus norvegicus [12] = species on record: Rattus norvegicus; test: Antagonism against phenylephrine induced contractions in isolated prostate tissue of rat; format: functional, Prostate gland; method in brief: as §4
Rattus norvegicus [13] = species on record: Rattus norvegicus; test: Antagonistic activity against norepinephrine induced contractions in rat vas deferens.; format: functional
Homo sapiens = species on record: Homo sapiens; test: Antagonism against phenylephrine induced contractions in isolated prostate tissue of human; format: functional; settings: Prostate gland

Structure (SMILES)	Kb (Canis familiaris [1]) [µg/kg]	Kb (Canis familiaris [2]) [µg/kg]	AD50 (Rattus norvegicus [3]) [mg/kg]	AD50 (Rattus norvegicus [4]) [mg/kg]	Duration of action (Rattus norvegicus [5]) [h]	Kb (Rattus norvegicus [6]) [nM]	Duration of action (Rattus norvegicus [7]) [h]	Ki [8] [nM]	Kb [9] [nM]	Kb (Canis familiaris [10]) [µg/kg]	Kb (Canis familiaris [11]) [nM]	Kb (Rattus norvegicus [12]) [nM]	Kb (Rattus norvegicus [13]) [nM]	Kb (Homo sapiens) [nM]
COc1cc2nc(N3CCN(C(=O)C4CCCO4)CC3)nc(N)c2cc1OC (stereo not drawn) [TERAZOSIN]	15.7	16.4	0.052	0.065	>4	19	–	–	–	–	–	–	–	–
CCC1=C(C(N)=O)C(c2ccc(F)c(F)c2)N(C(=O)NCCCN2CCC(C(=O)OC)(c3ccccc3)CC2)C(=O)N1 (stereo not drawn)	–	4.2	0.02	>3	–	> 1000	> 4	0.27	0.3	187	3.7	1	2.5	0.39
